In the library only some 3.5% were active in any assay of this set; here they are far more common.
MrgX1 antag = antagonists of human MrgX1 receptor, primary screen, HEK293 cells, Fluo-4 calcium flux | Mas-related G-protein coupled receptor member X1 (Homo sapiens), Q96LB2 | BAM8-22 antagonism; stronger effect = lower value | B-score at 10 µM | 1.3% of 310,000 active;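 active = calcium-response B-score plate-corrected more than 3 library SD below zero, starting fluorescence within 5 deviations, no agonist response on first addition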;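 also: peak minus trough fluorescence over baseline after final BAM8-22 challenge near maximal dose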
Target sequence (Q96LB2 whole entry, looked up): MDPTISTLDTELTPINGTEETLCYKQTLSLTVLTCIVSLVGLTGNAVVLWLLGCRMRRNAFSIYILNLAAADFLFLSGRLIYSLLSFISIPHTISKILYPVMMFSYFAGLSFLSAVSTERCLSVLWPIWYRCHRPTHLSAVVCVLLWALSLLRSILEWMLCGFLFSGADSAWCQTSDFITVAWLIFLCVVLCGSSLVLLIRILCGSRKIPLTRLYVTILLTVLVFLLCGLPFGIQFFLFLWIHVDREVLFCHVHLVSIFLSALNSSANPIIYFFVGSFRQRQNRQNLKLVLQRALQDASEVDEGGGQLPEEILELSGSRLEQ
RGS4 inh = RGS4 inhibitors, primary screen, cell-based, HEK293 M3R inducible RGS4, calcium flux; Regulator of G-protein signaling 4 (Homo sapiens), P49798; 0.45% of 310,000 active; B-score at 10 µM; Fluo-4 calcium flux; stronger effect = higher value; triggered by carbachol at its EC20; AID 463165, 2010;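 active = B-score, a plate-corrected calcium signal, over three deviations above library mean, with baseline fluorescence within five deviations of library mean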;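 also: RGS4 expression induced by doxycycline in cells with stable M3 receptor; B-score is computed from the integrated fluorescence ratio over baseline after carbachol; higher B-score means a larger calcium signal and so more RGS4 inhibition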
Target sequence (P49798 whole entry, looked up): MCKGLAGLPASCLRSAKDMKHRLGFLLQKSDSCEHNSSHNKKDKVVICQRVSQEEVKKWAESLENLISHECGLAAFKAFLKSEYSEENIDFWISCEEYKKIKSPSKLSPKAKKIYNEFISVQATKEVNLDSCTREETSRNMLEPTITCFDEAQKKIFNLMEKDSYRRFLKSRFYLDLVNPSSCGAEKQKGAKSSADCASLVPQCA
RGS4 act = RGS4 potentiators or activators, primary screen, cell-based, HEK293 M3R inducible RGS4, calcium flux | carbachol calcium flux Fluo4; stronger effect = lower value | B-score at 10 µM | 0.92% of 310,000 active;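 active = B-score of the integrated calcium signal more than 4 SD below the library mean, with starting fluorescence not abnormally high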;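 also: negative B-score means reduced calcium response which marks RGS4 activation or potentiation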
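Material: Inducible-RGS4 HEK293 cells carrying M3 receptor; also added: carbachol at ECmax as muscarinic agonist stimulus; incubation: compound preincubation 20 min at room temperature before agonist; signal: Fluo4-AM (2 µM) calcium-flux fluorescence, kinetic read; measure: integrated calcium ratio converted to B score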
MrgX1 allo act = positive allosteric modulators of MrgX1, primary screen, HEK293 cells, Fluo-4 calcium flux | 0.63% of 310,000 active | B-score at 10 µM | AID 588675, 2011 | Mas-related G-protein coupled receptor member X1 (Homo sapiens), Q96LB2 | FDSS; stronger effect = higher value;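 active = plate-corrected calcium response at least 3 library SD above typical, normal starting fluorescence, not activating the receptor alone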;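 also: compound read alongside a low EC10 to EC30 dose of BAM8-22 agonist; peak minus trough fluorescence over baseline measured at the second addition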
MrgX1 agonist = agonists of human MrgX1 receptor, primary screen, HEK293 cells, Fluo-4 calcium flux; Mas-related G-protein coupled receptor member X1 (Homo sapiens), Q96LB2; Fluo-4 calcium fluorescence, agonist mode; stronger effect = higher value; B-score at 10 µM; 0.44% of 310,000 active;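 active = calcium response B-score plate-corrected fluorescence ratio at least 3 library SD, with starting fluorescence B-score inside 5 SD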
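System: HEK293 cells stably expressing human MrgX1 receptor; Dosing: test compound in the initial addition of three; Schedule: overnight plating, then 30 min 37 °C plus 30 min room-temperature dye loading; Detection: kinetic calcium dye fluorescence, Fluo-4 NW; Controls: per-plate positive and negative controls for Z′ factor.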
RGS4 inh valid = enhanced carbachol calcium response, M3R/RGS4 cells, RGS4 inhibitor project, cell-based, validation screen, HEK293 M3R/RGS4, calcium flux. AID 492999, 2010. 65% of 1,700 active. calcium response, % at 10 µM. carbachol calcium Fluo-4 fluorescence; carbachol added at its EC20; 0 = buffer wells, 100 = carbachol control. shares compounds with RGS4 inh;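 active = duplicate-averaged calcium response above the buffer-only control mean plus 5 SD of those controls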;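 also: integrated fluorescence ratio F max minus min over baseline F0; higher response in RGS4-induced cells means RGS4 inhibition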
RGS4 uninduced = carbachol calcium response in non-induced M3R cells, confirmation, counter-screen for RGS4 inhibitor project, cell-based, HEK293 M3R | activity (percent), % at 10 µM | 20% of 1,900 active | shares compounds with RGS4 inh | carbachol calcium Fluo-4; submaximal (EC20) carbachol stimulus; buffer wells 0%, carbachol control wells 100% | AID 493000, 2010; call rule not given here;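 also: RGS4 induction absent so cells express M3R without RGS4; higher means more calcium signal and flags a non-specific hit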
M3R basal Ca ctr = second RGS4 inhibitor counter-screen in uninduced cells lacking carbachol. HEK293 M3R/RGS4 non-induced, Fluo-4 calcium, no carbachol; normalised: buffer wells 0%, carbachol wells 100%. shares compounds with RGS4 inh. 22% of 1,900 active. calcium response (agonist-mode artifact), % at 10 µM. AID 493001;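 active = duplicate-averaged calcium rise in uninduced cells above buffer wells' mean plus 5 SD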
MrgX1 ag reconf = MrgX1 receptor agonists, duplicate retest, confirmation, HEK293 cells, Fluo-4 calcium flux | shares compounds with MrgX1 agonist | Fluo-4 calcium fluorescence, FDSS | activation, % at 10 µM | 78% of 600 active | AID 602412, 2012;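 active = calcium signal rise, corrected for plate position, at least 3 library SD high, with starting brightness within 5 such deviations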
MrgX1 PAM conf = MrgX1 positive allosteric modulators, duplicate retest, confirmation, HEK293 cells, Fluo-4 calcium flux; shares compounds with MrgX1 allo act; Fluo-4 calcium fluorescence, FDSS; activation (ratio percentage), % at 10 µM; 13% of 1,200 active; AID 602413, 2012;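 active = ratio at least 3 SD above the weak peptide control, stable starting fluorescence, no direct agonism earlier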;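 also: compound followed by low BAM8-22 agonist challenge near EC20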
MrgX1 ant reconf = MrgX1 receptor antagonists, duplicate retest, confirmation, HEK293 cells, Fluo-4 calcium flux; shares compounds with MrgX1 antag; BAM8-22 calcium flux; stronger effect = lower value; remaining BAM8-22 calcium response % of control (stronger effect = lower value), % at 10 µM; 19% of 2,300 active; AID 602420, 2012;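 active = remaining agonist calcium response no higher than 100% minus 3 SD of agonist-only control wells, with starting fluorescence near control levels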;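 also: agonist BAM8-22 given at a near maximal EC90 to ECmax level; peak minus minimum fluorescence divided by baseline after agonist addition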
HEK293 Ca flux = nonspecific calcium signal in parental HEK293, confirmation, counter-screen for MrgX1 antagonist project, parental HEK293 cells, Fluo-4 calcium flux | shares compounds with MrgX1 antag | Fluo-4 calcium fluorescence, FDSS | fluorescence ratio F(max-min)/F0 at 10 µM | 2% of 4,000 active;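 active = duplicate-averaged calcium fluorescence ratio at least three times the standard deviation of buffer wells, a nonspecific response in parental cells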
HEK293 Ca counter = calcium response in parental HEK293 cells, primary screen, counter-screen for MrgX1 allosteric activator project, cell-based, Fluo-4 calcium flux, duplicate. AID 624114, 2012. Fluo-4 fluorescence ratio; stronger effect = higher value. fluorescence ratio F(max-min)/F0 at 10 µM. shares compounds with MrgX1 antag. 0.4% of 4,000 active;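 active = calcium fluorescence ratio, averaged over duplicates, at least 3 SD of the buffer-well ratio, meaning a nonspecific response in receptor-free cells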;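 also: untransfected parental HEK293 lacking MrgX1 used as counterscreen for MrgX1 allosteric activators; fluorescence change taken during the second addition on a kinetic imager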
HEK293 Ca cntr2 = calcium response in parental HEK293 cells, primary screen, counter-screen for MrgX1 agonist project, cell-based, Fluo-4 calcium flux, duplicate, agonist mode. Fluo-4 calcium fluorescence (FDSS); stronger effect = higher value. 8.7% of 4,000 active. shares compounds with MrgX1 antag. fluorescence ratio F(max-min)/F0 at 10 µM;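 active = calcium fluorescence ratio at least three times the spread of buffer wells, meaning a non-specific response in parental cells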
Active calls of the source: *; i = inactive; . = no result given.

SMILES	MrgX1 antag	RGS4 inh	RGS4 act	MrgX1 allo act	MrgX1 agonist	RGS4 inh valid	RGS4 uninduced	M3R basal Ca ctr	others
Cc1ccc(S(=O)(=O)N2CCN(CC(=O)N(CC(C)C)c3c(N)n(CC(C)C)c(=O)[nH]c3=O)CC2)c(C)c1	i	i	i	i	i	.	.	.
CN(C)CC(C)(C)CNS(=O)(=O)c1cccc(Cl)c1Cl	i	i	i	i	i	.	.	.
COc1ccc(NS(=O)(=O)c2ccc3nc(COc4ccc(C#N)cc4)[nH]c3c2)cc1	i	i	i	i	i	.	.	.
N#CC1=C2N=C(N)c3ccccc3N2C2=C(C(=O)CCC2)C1c1cccc(Cl)c1 (stereo not given)	i	i	i	i	i	.	38%*	28%*
CCn1c(C)c(CS(=O)(=O)c2ccccc2)[nH]c1=O	i	6.7*	i	i	i	24%*	i	7.0%*
COc1ccc(-c2[nH]ncc2CN2CCN(C(=O)c3ccco3)CC2)cc1F	i	i	i	i	i	.	.	.
CCOC(=O)C1=C(O)/C(=C\c2cccc(OC)c2)N=C1C	i	14*	i	i	32*	47%*	i	i	MrgX1 ag reconf=158%*;HEK293 Ca flux=i;HEK293 Ca counter=i;HEK293 Ca cntr2=i
O=C(NCCNc1ccc(Cl)cc1[N+](=O)[O-])c1cccnc1	i	i	i	i	i	.	.	.
CC(C)CC(=O)/C(=C\c1ccc(Cl)cc1Cl)n1cncn1	.	6.8*	i	.	.	16%*	i	20%*
Cc1ccc(/C=N/NC(=O)NC2CCCCC2)o1	i	i	i	i	i	.	.	.
COc1ccc(Nc2nc(N)nc(CSc3nnc(N)s3)n2)cc1	i	i	i	i	i	.	.	.
C[C@H](NC(=O)C1CCN(S(=O)(=O)c2ccccc2)CC1)C(=O)NCc1ccco1	i	i	i	i	i	.	.	.
O=c1[nH]c(NCCO)nc2c1C1(CCCC1)Cc1ccccc1-2	i	8.4*	i	i	i	43%*	70%*	22%*
O=C1/C(=C\c2ccc(O)c(O)c2)SC(=S)N1Cc1ccccc1	-12*	14*	i	i	i	16%*	36%*	42%*	MrgX1 ant reconf=i;HEK293 Ca flux=0.31*;HEK293 Ca counter=i;HEK293 Ca cntr2=i
CCCCC1=CC2=C(c3ccco3)C(=O)C(C)(OC(=O)c3ccc(OC)cc3)C(=O)C2=CN1C(CO)CO (stereo not given)	i	i	i	i	i	.	.	.
CCOC(=O)c1ccc(N=c2sc(C(=O)OC)cc(=O)n2Cc2ccco2)cc1	i	i	i	i	i	i	i	i
O=C(c1cccc(Oc2c(Cl)cccc2[N+](=O)[O-])c1)N1CCOCC1	i	i	i	i	i	.	.	.
CCN(CC)c1ccc(/C=C2/C(=O)c3ccc(C(=O)O)cc3C2=O)cc1	i	.	.	i	i	.	.	.
O=C1c2ccccc2S(=O)(=O)c2cc(C(=O)N(c3ccccn3)c3ccccn3)ccc21	i	4.9*	i	i	41*	14%*	34%*	135%*	MrgX1 ag reconf=653%*;HEK293 Ca flux=i;HEK293 Ca counter=i;HEK293 Ca cntr2=126*
O=c1c2c([N+](=O)[O-])cc([N+](=O)[O-])cc2sn1-c1ccc(Br)cc1	i	.	.	i	i	.	.	.
CC[n+]1c(/C=C/N(C)c2ccccc2)oc2ccccc21	i	i	i	i	i	.	.	.
OCC[C@H]1C[C@H](O)[C@@H](O)[C@@]2(CCc3ccccc3O2)O1	i	.	.	i	i	.	.	.
CCc1ccccc1NC(=O)c1ccc2c(O)c(S(=O)(=O)c3ccc(OC)cc3)c(=O)[nH]c2c1	i	i	i	i	i	.	.	.
Cc1noc(NS(=O)(=O)c2ccc(N/C=C\C(=O)c3ccc(F)cc3)cc2)c1C	i	i	i	i	i	.	36%*	i
Cc1c(-c2nc(N)nc(Nc3ccccc3F)n2)oc2ccccc12	i	i	i	16*	i	.	i	i	MrgX1 PAM conf=59%*;HEK293 Ca flux=i;HEK293 Ca counter=i;HEK293 Ca cntr2=i
CCOC(=O)C(=O)C1=C(N2CCOCC2)/C(=C\c2ccc(F)cc2)CC1	i	7.7*	i	i	27*	7.0%*	i	21%*	MrgX1 ag reconf=220%*;HEK293 Ca flux=i;HEK293 Ca counter=i;HEK293 Ca cntr2=45*
Cc1ccc2cc(CN(c3cccc(C)c3C)S(=O)(=O)c3ccccc3)c(=O)[nH]c2c1	i	i	i	i	i	.	.	.
CS(=O)(=O)N1CCC(C(=O)NCc2ccc(F)cc2)CC1	i	i	i	i	i	.	.	.

Assay outcomes: PubChem, Johns Hopkins Ion Channel Center
